Results collected from several papers.
Compare with care: the assays were run in different laboratories.
Target: MAP kinase-activated protein kinase 5 (MAPKAPK5, Homo sapiens, UniProt Q8IW41)

| SMILES | test | setting | measurement | value |
| --- | --- | --- | --- | --- |
| COc1cc(Nc2cnc(C#N)c(O[C@H](C)CN(C)C)n2)ncc1-c1cnn(C)c1 | enzyme activity, inhibitor, radiometric | 10 µM | remaining activity | 97% |
| CCCOc1ccc(OC)c(F)c1C(=O)c1ccc(C(=O)N[C@@H]2CNC[C@H]2NC(=O)c2ccc3[nH]ncc3c2)cc1 | enzyme activity, inhibitor | 10 µM | remaining activity | 91% |
| CC(C)(C)C(=O)c1sc(NC2CCCCC2)nc1N | enzyme activity, inhibitor | 10 µM | remaining activity | 103% |
| O=c1nc(-c2ccccn2)sc2ccccc12 | binding, competition with immobilised ligand | 1 µM | remaining binding | 92% |
| Cc1ccc(C(=O)NCc2ccsc2)cc1C#Cc1cn(C(C)C)c2ncnc(N)c12 | enzyme activity, inhibitor | 1 µM | activity vs control | 92% |
| Cc1sc(C(=O)NC2COC2)cc1-n1cc(NC(=O)Nc2c(F)cccc2Cl)cn1 | enzyme activity, inhibitor | 10 µM | remaining activity | 96.5% |
| Cn1cnc(Br)c1C1=CN(c2ncnc3[nH]cnc23)CCS1 | enzyme activity, inhibitor, radiometric | 50 nM | inhibition | 20.3% |
| CC(C)c1ccc(NC(=O)c2cccs2)c(-c2nc3ccccc3[nH]c2=O)c1 | enzyme activity, inhibitor | 1 µM | activity vs control | 106% |
| Cc1nc(Cc2cccc(C(F)(F)F)c2)sc1-c1ccc(C(N)=O)nc1 | cell-free assay, competition with immobilised ligand | 1 µM | remaining binding | 100% |
| Nc1ncnc2occ(-c3ccc(NC(=O)Nc4cc(C(F)(F)F)ccc4F)cc3)c12 | cell-free assay, inhibitor | 20 µM | remaining signal | 58% |
| CO[C@@H](C)c1c(Nc2ccc([C@H](N(C)C(=O)C3CCS(=O)(=O)CC3)C(F)(F)F)cc2)cnc2cc(Cl)nn12 | cell-free assay, competition with immobilised ligand | 1 µM | remaining binding | 100% |
| Cn1c(=O)n(-c2ccc(C(C)(C)C#N)cc2)c2c3cc(-c4cnc5ccccc5c4)ccc3ncc21 | enzyme activity, inhibitor | 10 µM | remaining activity | 93% |
| CNC(=O)c1cc(Oc2ccc(NC(=O)Nc3ccc(Cl)c(C(F)(F)F)c3)cc2)ccn1 | enzyme activity, inhibitor | 0.3 µM | inhibition | 18% |
| O=C(Nc1cnn(-c2csc(C(=O)NC3COC3)c2)c1)Nc1ccccc1Cl | enzyme activity, inhibitor | 5 µM | remaining activity | 92.8% |
| COCCOc1nc(-c2ccc(Cl)nc2)nc2c1CN(C(=O)c1ncn3ccccc13)CC2 | cell-free assay, competition with immobilised ligand | 0.1 µM | remaining binding | 100% |
| O=C(CSc1nc2nccnc2c(=O)n1CCc1ccccc1)Nc1nccs1 | enzyme activity, inhibitor | 10 µM | inhibition | -2% |
| CC(C)(C)c1nc2c(s1)c1nc(N)ncc1c1ccc(NS(=O)(=O)c3c(F)cccc3F)c(F)c12 | enzyme activity, inhibitor, radiometric | 1 µM | remaining activity | 83% |

| SMILES | test | setting | measurement | value |
| --- | --- | --- | --- | --- |
| COc1ccc2cc(OCC3(C(=O)O)CN(C(=O)c4ccc(F)cc4)C3)ccc2c1 | cell-free assay, competition with immobilised ligand | 1 µM | remaining binding | 76% |
| Cc1ccc(Nc2nccc(N(C)c3ccc4c(C)n(C)nc4c3)n2)cc1S(N)(=O)=O | enzyme activity, inhibitor | 10 µM | inhibition | 4% |
| C[C@@H]1CCN(C(=O)CC#N)C[C@@H]1N(C)c1ncnc2[nH]ccc12 | cell-free assay, inhibitor | 0.5 µM | remaining signal | 97.3% |
| CN(c1ncccc1CNc1nc(Nc2ccc3c(c2)CC(=O)N3)ncc1C(F)(F)F)S(C)(=O)=O | enzyme activity, inhibitor | 1 µM | inhibition | 0% |
| C=CC(=O)Nc1cc(Nc2nccc(Nc3cc(Cl)c(F)cc3C(C)(C)O)n2)c(OC)cc1N1CC[C@@H](N(C)C)C1 | enzyme activity, inhibitor | 1 µM | inhibition | 19% |
| Cc1cnc(NC2CCOCC2)nc1-n1cnc(C(=O)NC(CN)c2cc(F)cc(Cl)c2)c1 (stereo not shown) | enzyme activity, inhibitor, radiometric | 1 µM | remaining activity | 114% |
| O=C1CCc2cc(Nc3cc(OC4CCOCC4)c([N+](=O)[O-])cc3Cl)ccc2N1 | cell-free assay, competition with immobilised ligand | 1 µM | remaining binding | 78% |
| FC(F)(F)Oc1cccc(-c2cnc3ccc(-c4ccncc4)nn23)c1 | enzyme activity, inhibitor, radiometric | 1 µM | activity vs control | 85% |
| C[C@H](c1ccc(F)cc1)N(Cc1cccc(C(=O)O)c1)C(=O)c1cnc2ccccc2c1 | cell-free assay, competition with immobilised ligand | 1 µM | remaining binding | 96% |
| COc1cc2ncnc(Nc3ccc(Oc4ccccc4)c(C)c3C)c2cc1OC | enzyme activity, inhibitor | 1 µM | inhibition | -1% |
| CNc1cccc2cc(C(=O)Nc3ccc(C(=O)O)cc3)c(=O)[nH]c12 | enzyme activity, inhibitor | 10 µM | inhibition | 20% |
| Nc1nc(NC2CCCCC2)sc1C(=O)c1ccccc1 | enzyme activity, inhibitor | 10 µM | remaining activity | 96% |
| CC(C)(O)[C@H]1CC[C@H](Nc2ccc3ncc(-c4cccc(C(F)(F)F)c4)n3n2)CC1 | enzyme activity, inhibitor | 1 µM | remaining activity | 105% |
| N#CCCc1ccc2c(c1)-c1[nH]c3ccc([N+](=O)[O-])cc3c1CC(=O)N2 | cell-free assay | 0.5 µM | remaining signal | 94.3% |
| C[C@H](NC(=O)c1cnc2n1[C@](C)(Cc1ccc(C#N)cc1)C(=O)N2c1cc(Cl)c(F)c(Cl)c1)C(=O)NC1(c2ccccn2)CC1 | cell-free assay, competition with immobilised ligand | 1 µM | remaining binding | 96% |
| CCN(CC)CCNC(=O)c1c(C)[nH]c(/C=C2\C(=O)Nc3ccc(F)cc32)c1C | cell-free assay | 0.5 µM | remaining signal | 82.7% |
| CNCc1ccc(-c2cc(-c3nc(-c4ccc(S(=O)(=O)C(C)C)cc4)cnc3N)on2)cc1 | enzyme activity, inhibitor | 2 µM | inhibition | 0% |
